Source: ChEMBL document CHEMBL1275556, “High prevalence of plasmid-mediated quinolone resistance genes qnr and aac(6')-Ib-cr in clinical isolates of Enterobacteriaceae from nine teaching hospitals in China” (2008)
In brackets after ≈: the same amount, converted by molar mass.

Columns and labels:
Klebsiella pneumoniae [1] = experiment: Antimicrobial activity against aac(6')-Ib-cr-positive Klebsiella pneumoniae GZ40T harboring qnrB gene by agar dilution method
Enterobacter cloacae [2] = experiment: Antimicrobial activity against aac(6')-Ib-cr-negative Enterobacter cloacae FJ61 harboring GyrA S83I, GyrA D87A, ParC S80I mutant, wild-type GyrB and qnrS genes by agar dilution method; assay type: functional
Enterobacter cloacae [3] = experiment: Antimicrobial activity against aac(6')-Ib-cr-positive Enterobacter cloacae FJ63T harboring qnrS gene by agar dilution method in presence of clavulanic acid; assay type: functional
Method in brief: (§1)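 Transconjugants came from conjugation of qnr and/or aac(6')-Ib-cr-carrying donors with azide-resistant E. coli J53. […] MICs were determined by CLSI agar dilution (M7-A7) and interpreted by M100-S17.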

Enterobacter cloacae [4] = experiment: Antimicrobial activity against aac(6')-Ib-cr-negative Enterobacter cloacae WH42T harboring qnrA gene by agar dilution method in presence of clavulanic acid; assay type: functional; method in brief: as §1
Enterobacter cloacae [5] = experiment: Antimicrobial activity against aac(6')-Ib-cr-negative Enterobacter cloacae FJ61 harboring GyrA S83I, GyrA D87A, ParC S80I mutant, wild-type GyrB and qnrS genes by agar dilution method in presence of clavulanic acid; assay type: functional
Method in brief: (§2)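 MICs measured by CLSI agar dilution (M7-A7) and interpreted against CLSI M100-S17 breakpoints. Strains were clinical Enterobacteriaceae isolates or the azide-resistant E. coli J53 recipient.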

Klebsiella pneumoniae [6] = experiment: Antimicrobial activity against aac(6')-Ib-cr-positive Klebsiella pneumoniae SY26T harboring wild-type GyrA, ParC, GyrB and qnrB genes by agar dilution method in presence of clavulanic acid; assay type: functional; method in brief: as §1
Klebsiella pneumoniae [7] = experiment: Antimicrobial activity against aac(6')-Ib-cr-negative Klebsiella pneumoniae SY22 harboring GyrA S83I, ParC S80I mutant, wild-type GyrB and qnrS genes by agar dilution method in presence of clavulanic acid; assay type: functional
Method in brief: (§3)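 MICs were determined by CLSI agar dilution (M7-A7) and interpreted by CLSI M100-S17 breakpoints. The curator's line names the β-lactamase inhibitor added.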

Enterobacter cloacae [8] = experiment: Antimicrobial activity against aac(6')-Ib-cr-negative Enterobacter cloacae FJ67T harboring qnrS gene by agar dilution method; assay type: functional
Klebsiella pneumoniae [9] = experiment: Antimicrobial activity against aac(6')-Ib-cr-positive Klebsiella pneumoniae GZ40 harboring GyrA S83I, ParC S80I mutant, wild-type GyrB and qnrB genes by agar dilution method in presence of clavulanic acid; assay type: functional; method in brief: as §2
Citrobacter freundii [10] = experiment: Antimicrobial activity against aac(6')-Ib-cr-positive Citrobacter freundii TJ15 harboring GyrA T83I, ParC S80I mutant, wild-type GyrB, qnrB genes by agar dilution method in presence of clavulanic acid; assay type: functional; method in brief: as §3
Enterobacter cloacae [11] = experiment: Antimicrobial activity against aac(6')-Ib-cr-positive Enterobacter cloacae FJ63T harboring qnrS gene by agar dilution method; assay type: functional
Citrobacter freundii [12] = experiment: Antimicrobial activity against aac(6')-Ib-cr-negative Citrobacter freundii JN64 harboring GyrA T83I, wild-type ParC, GyrB and qnrA genes by agar dilution method in presence of clavulanic acid; assay type: functional
Method in brief: (§4)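 MICs were determined by the CLSI agar dilution method (M7-A7) and interpreted against CLSI M100-S17 breakpoints.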

Escherichia coli [13] = experiment: Antimicrobial activity against aac(6')-Ib-cr-negative Escherichia coli PU12T harboring wild-type GyrA, GyrB, ParC and qnrS genes by agar dilution method; assay type: functional; method in brief: as §4
Klebsiella pneumoniae [14] = experiment: Antimicrobial activity against aac(6')-Ib-cr-positive Klebsiella pneumoniae JN41 harboring GyrA S83I, ParC S80I mutant, wild-type GyrB and qnrB genes by agar dilution method in presence of clavulanic acid; assay type: functional; method in brief: as §3
Klebsiella pneumoniae [15] = experiment: Antimicrobial activity against aac(6')-Ib-cr-positive Klebsiella pneumoniae GZ40T harboring qnrB gene by agar dilution method in presence of clavulanic acid; assay type: functional; method in brief: as §1
Enterobacter cloacae [16] = experiment: Antimicrobial activity against aac(6')-Ib-cr-positive Enterobacter cloacae FJ63 harboring GyrA S83I, GyrA D87A, ParC S80I mutant, wild-type GyrB and qnrS genes by agar dilution method in presence of clavulanic acid; assay type: functional; method in brief: as §4
Enterobacter cloacae [17] = experiment: Antimicrobial activity against aac(6')-Ib-cr-negative Enterobacter cloacae GZ51T harboring qnrA gene by agar dilution method; assay type: functional
Enterobacter cloacae [18] = experiment: Antimicrobial activity against aac(6')-Ib-cr-negative Enterobacter cloacae GZ47 harboring qnrB and qnrS genes by agar dilution method; assay type: functional
Escherichia coli [19] = experiment: Antimicrobial activity against aac(6')-Ib-cr-negative Escherichia coli PU12 harboring GyrA S83L mutant, wild-type GyrB, ParC and qnrS genes by agar dilution method; assay type: functional; method in brief: as §4
Escherichia coli [20] = experiment: Antimicrobial activity against Escherichia coli J53 harboring wild-type GyrA, ParC, GyrB genes by agar dilution method
Enterobacter cloacae [21] = experiment: Antimicrobial activity against aac(6')-Ib-cr-negative Enterobacter cloacae GZ47 harboring qnrB and qnrS genes by agar dilution method in presence of clavulanic acid; assay type: functional; method in brief: as §2
Enterobacter cloacae [22] = experiment: Antimicrobial activity against aac(6')-Ib-cr-negative Enterobacter cloacae GZ47 harboring qnrB and qnrS genes by agar dilution method in presence of Tazobactam; assay type: functional; method in brief: as §4
Enterobacter cloacae [23] = experiment: Antimicrobial activity against aac(6')-Ib-cr-negative Enterobacter cloacae SH39 harboring GyrA S83I, ParC S80I mutant, wild-type GyrB and qnrA genes by agar dilution method in presence of Tazobactam; assay type: functional; method in brief: as §4
Citrobacter freundii [24] = experiment: Antimicrobial activity against aac(6')-Ib-cr-positive Citrobacter freundii PU55T harboring wild-type GyrA, ParC, GyrB and qnrA genes by agar dilution method in presence of Tazobactam; assay type: functional; method in brief: as §4
Citrobacter freundii [25] = experiment: Antimicrobial activity against aac(6')-Ib-cr-positive Citrobacter freundii JS33 harboring GyrA T83I mutant, wild-type ParC, GyrB, qnrA and qnrB genes by agar dilution method in presence of Tazobactam; assay type: functional; method in brief: as §4
Enterobacter cloacae [26] = experiment: Antimicrobial activity against aac(6')-Ib-cr-negative Enterobacter cloacae FJ61T harboring qnrS gene by agar dilution method in presence of Tazobactam; assay type: functional; method in brief: as §4
Klebsiella pneumoniae [27] = experiment: Antimicrobial activity against aac(6')-Ib-cr-positive Klebsiella pneumoniae JN132T harboring qnrB gene by agar dilution method in presence of Tazobactam; assay type: functional
Method in brief: (§5)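 Transconjugants came from conjugation of qnr and/or aac(6')-Ib-cr donors into azide-resistant E. coli J53. […] MICs were measured by CLSI agar dilution (M7-A7) and interpreted per M100-S17.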

Escherichia coli [28] = experiment: Antimicrobial activity against aac(6')-Ib-cr-positive Escherichia coli FJ3T harboring wild-type GyrA, ParC, GyrB and qnrB genes by agar dilution method in presence of Tazobactam; assay type: functional; method in brief: as §5
Enterobacter cloacae [29] = experiment: Antimicrobial activity against aac(6')-Ib-cr-positive Enterobacter cloacae FJ63 harboring GyrA S83I, GyrA D87A, ParC S80I mutant, wild-type GyrB and qnrS genes by agar dilution method in presence of Tazobactam; assay type: functional; method in brief: as §4

CO/N=C(\C(=O)N[C@@H]1C(=O)N2C(C(=O)O)=C(COC(C)=O)CS[C@H]12)c1csc(N)n1 [CEFOTAXIME]
MIC (Klebsiella pneumoniae [1]): 0.032 µg/mL (≈ 0.0703 µM) | MIC (Enterobacter cloacae [2]): 256 µg/mL (≈ 562 µM) | MIC (Enterobacter cloacae [3]): 0.032 µg/mL | MIC (Enterobacter cloacae [4]): 0.032 µg/mL | MIC (Enterobacter cloacae [5]): 8 µg/mL | MIC (Klebsiella pneumoniae [6]): 0.032 µg/mL | MIC (Klebsiella pneumoniae [7]): 0.064 µg/mL | MIC (Enterobacter cloacae [8]): 64 µg/mL (≈ 141 µM) | MIC (Klebsiella pneumoniae [9]): 0.5 µg/mL | MIC (Citrobacter freundii [10]): 16 µg/mL | MIC (Enterobacter cloacae [11]): 32 µg/mL (≈ 70.3 µM) | MIC (Citrobacter freundii [12]): 128 µg/mL | MIC (Escherichia coli [13]): 16 µg/mL (≈ 35.1 µM) | MIC (Klebsiella pneumoniae [14]): 0.032 µg/mL | MIC (Klebsiella pneumoniae [15]): 0.032 µg/mL | MIC (Enterobacter cloacae [16]): 1 µg/mL | MIC (Enterobacter cloacae [17]): 32 µg/mL (≈ 70.3 µM) | MIC (Enterobacter cloacae [18]): 64 µg/mL (≈ 141 µM) | MIC (Escherichia coli [19]): 16 µg/mL (≈ 35.1 µM) | MIC (Escherichia coli [20]): 0.032 µg/mL (≈ 0.0703 µM) | MIC (Enterobacter cloacae [21]): 8 µg/mL

CCN1CCN(C(=O)N[C@@H](C(=O)N[C@@H]2C(=O)N3[C@@H]2SC(C)(C)[C@@H]3C(=O)O)c2ccccc2)C(=O)C1=O [PIPERACILLIN]
MIC (Enterobacter cloacae [22]): 4 µg/mL | MIC (Enterobacter cloacae [23]): 2 µg/mL | MIC (Citrobacter freundii [24]): 4 µg/mL | MIC (Citrobacter freundii [25]): 8 µg/mL | MIC (Enterobacter cloacae [26]): 1 µg/mL | MIC (Klebsiella pneumoniae [27]): 4 µg/mL | MIC (Escherichia coli [28]): 1 µg/mL | MIC (Enterobacter cloacae [29]): > 256 µg/mL
